Measured values published in ChEMBL document CHEMBL4477169, “Vestitol Isolated from Brazilian Red Propolis Inhibits Neutrophils Migration in the Inflammatory Process: Elucidation of the Mechanism of Action” (J Nat Prod, 2016).
Activity calls are given as the source filed them. No cut-off for these calls is given here.

Tests used:
Mus musculus [1] = assay: Antiinflammatory activity in C57BL/6 mouse assessed as reduction in CXCL1/KC release in peritoneal cavity at 10 mg/kg, sc dosed 30 mins prior LPS challenge measured after 3 hrs post LPS challenge by ELISA; assay type: functional, organism-based
Procedure, shortened: (§1)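 Male SPF C57BL/6 mice (20−22 g) given sc vehicle or test agent 30 min before ip LPS (300 ng/cavity, in saline) or mBSA (30 μg/cavity) in mBSA-immunized mice. Peritoneal fluid collected after 1.5 or 3 h. TNF-α, IL-1β, CXCL1/KC and CXCL2/MIP-2 measured by ELISA, expressed as pg/mL. Mean ± SEM, n = 4−5, Tukey's test.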

Mus musculus [2] = assay: Antiinflammatory activity in C57BL/6 mouse assessed as reduction in CXCL1/KC release in peritoneal cavity at 10 mg/kg, sc dosed 30 mins prior mBSA challenge measured after 3 hrs post mBSA challenge by ELISA; assay type: functional, organism-based; procedure, shortened: as §1
Mus musculus [3] = assay: Antiinflammatory activity in iNOS-/- mouse assessed as reduction in LPS-induced neutrophil migration in peritoneal activity at 10 mg/kg, sc dosed 15 mins prior LPS challenge measured after 6 hrs post LPS challenge by optical microscopic analysis; assay type: functional, organism-based
Procedure, shortened: (§2)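 Wild-type C57BL/6 or iNOS−/− male mice dosed sc (10 mg/kg), then ip LPS (300 ng/cavity) 15 min later. Killed at 6 h; peritoneal cavity washed. Total and differential cell counts done. Mean ± SEM, n = 4−5, Tukey's test.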

Neutrophil [4] = assay: Reduction of calcium influx in LTB4-induced mouse bone marrow neutrophils at 10 uM measured after 30 mins by Fluo 3-AM dye-based analysis; assay type: functional, cell-based
Procedure, shortened: (§3)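 Bone marrow neutrophils (1 × 10^6/mL) loaded with Fluo 3-AM for 40 min at 37 °C, 5% CO2, then incubated 30 min with 10 μM. Plated at 2 × 10^5 cells/well. CXCL2/MIP-2 (30 ng/mL) or LTB4 added automatically in a FlexStation 3 microplate reader and calcium influx fluorescence recorded.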

Mus musculus [5] = assay: Antiinflammatory activity in specific-pathogen free C57BL/6 mouse assessed as reduction in LPS-induced neutrophil migration in peritoneal activity at 10 mg/kg, sc dosed 15 mins prior LPS challenge measured after 6 hrs post LPS challenge by optical microscopic analysis; assay type: functional, organism-based; procedure, shortened: as §2
Neutrophil [6] = assay: Induction of apoptosis in mouse bone marrow neutrophils assessed as late apoptotic cells at 10 uM measured after 4 hrs by Annexin V-FITC/propidium iodide staining-based flow cytometry (reference value: 4.8 %); assay type: cell-based
Neutrophil [7] = assay: Effect on CXCR2 expression in mouse bone marrow neutrophils at 10 uM measured after 1.5 hrs by flow cytometric analysis; assay type: functional, cell-based
Procedure, shortened: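 Percoll-isolated (72%/65%) bone marrow neutrophils (1 × 10^6 cells/mL, ~95% pure) incubated 1.5 h with 10 μM. Stained 20 min at 4 °C with APC-anti-Ly6G (1:200) and PE-anti-CXCR2 (1:50). Fixed in PBS/2% formaldehyde; two-color flow cytometry. Mean ± SEM, n = 3−4.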

Mus musculus [8] = species: Mus musculus; assay: Reduction in LTB4-induced chemotaxis in mouse bone marrow neutrophils at 3 and 10 uM pre-treated for 30 mins prior LTB4-challenge measured after 60 mins using Boyden's chamber by chemotaxis assay; assay type: functional
Procedure, shortened: (§4)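 Percoll-isolated bone marrow neutrophils (1 × 10^6 cells/mL) pre-incubated 30 min at 37 °C, 5% CO2 (1, 3 or 10 μM). Boyden chamber with 5-μm membrane; CXCL2/MIP-2 30 ng/mL or LTB4 in 0.01% RPMI-BSA as chemoattractant, RPMI-BSA as negative control. Migration 60 min. Panotic-stained cells averaged over 5 fields at 1000×; triplicate, n = 3−4.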

Mus musculus [9] = assay: Antiinflammatory activity in C57BL/6 mouse assessed as reduction in CXCL2/MIP-2 release in peritoneal cavity at 10 mg/kg, sc dosed 30 mins prior LPS challenge measured after 3 hrs post LPS challenge by ELISA; assay type: functional, organism-based; procedure, shortened: as §1
Mus musculus [10] = assay: Antiinflammatory activity in C57BL/6 mouse assessed as reduction in LPS-induced leukocyte adhesion in mesenteric venules at 10 mg/kg, sc dosed 30 mins prior LPS-challenge measured after 2 to 4 hrs post LPS challenge by intravital microscopy; assay type: functional, organism-based
Procedure, shortened: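 Mice dosed sc 30 min before ip LPS (300 ng/cavity). Animals anesthetized 2 or 4 h after the stimulus and mesentery exposed on a 37 °C thermostatted plate. Post-capillary venules of 10−18 μm diameter imaged. Rolling leukocytes counted over 10 min; cells stationary >30 s scored adherent. Five fields per animal. Mean ± SEM, n = 4−5.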

[11] = Induction of apoptosis in mouse bone marrow neutrophils assessed as viable cells at 10 uM measured after 4 hrs by Annexin V-FITC/propidium iodide staining-based flow cytometry (reference value: 90.8 %); assay type: cell-based, Neutrophil; conditions: read-out: Activity
[12] = Induction of apoptosis in mouse bone marrow macrophages assessed as necrotic cells at 10 uM measured after 4 hrs by Annexin V-FITC/propidium iodide staining-based flow cytometry (reference value: 0.69 %); assay type: cell-based; conditions: bmdm
Mus musculus [13] = assay: Antiinflammatory activity in C57BL/6 mouse assessed as reduction in CXCL2/MIP-2 release in peritoneal cavity at 10 mg/kg, sc dosed 30 mins prior mBSA challenge measured after 3 hrs post mBSA challenge by ELISA; assay type: functional, organism-based; procedure, shortened: as §1
Mus musculus [14] = assay: Antiinflammatory activity in C57BL/6 mouse assessed as reduction in LPS-induced neutrophil migration in peritoneal activity at 1 to 10 mg/kg, sc dosed 30 mins prior LPS challenge measured after 6 hrs post LPS challenge using Neubauer chamber by optical microscopic analysis; assay type: functional, organism-based
Procedure, shortened: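 Male SPF C57BL/6 mice (20−22 g) dosed sc (1, 3 or 10 mg/kg) 30 min before ip LPS (300 ng/cavity). Killed at 6 h; cavity washed with 3 mL PBS/1 mM EDTA. Total cells counted in a Neubauer chamber; differential count of 100 cells on Panotic-stained cytospins at 1000×. Neutrophils per cavity, mean ± SEM, n = 4−5.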

Mus musculus [15] = assay: Antiinflammatory activity in C57BL/6 mouse assessed as reduction in IL1-beta release in peritoneal cavity at 10 mg/kg, sc dosed 30 mins prior mBSA challenge measured after 3 hrs post mBSA challenge by ELISA
[16] = Induction of apoptosis in mouse bone marrow macrophages assessed as early apoptotic cells at 10 uM measured after 4 hrs by Annexin V-FITC/propidium iodide staining-based flow cytometry (reference value: 5.03 %); assay type: cell-based; conditions: bmdm
Neutrophil [17] = assay: Reduction of calcium influx in CXCL2/MIP2-induced mouse bone marrow neutrophils at 10 uM measured after 30 mins by Fluo 3-AM dye-based analysis; assay type: functional, cell-based; procedure, shortened: as §3
Neutrophil [18] = assay: Reduction in CXCL2/MIP2-induced chemotaxis in mouse bone marrow neutrophils at 3 and 10 uM pre-treated for 30 mins prior CXCL2/MIP2-challenge measured after 60 mins using Boyden's chamber by chemotaxis assay; assay type: functional, cell-based; procedure, shortened: as §4
Mus musculus [19] = assay: Antiinflammatory activity in C57BL/6 mouse assessed as reduction in TNFalpha release in peritoneal cavity at 10 mg/kg, sc dosed 30 mins prior LPS challenge measured after 1.5 hrs post LPS challenge by ELISA
Neutrophil [20] = assay: Induction of apoptosis in mouse bone marrow neutrophils assessed as necrotic cells at 10 uM measured after 4 hrs by Annexin V-FITC/propidium iodide staining-based flow cytometry (reference value: 0.898 %); assay type: cell-based
Neutrophil [21] = assay: Induction of apoptosis in mouse bone marrow neutrophils assessed as early apoptotic cells at 10 uM measured after 4 hrs by Annexin V-FITC/propidium iodide staining-based flow cytometry (reference value: 3.49 %); assay type: cell-based
BMDM [22] = assay: Antiinflammatory activity in LPS-stimulated mouse bone marrow macrophages assessed as reduction in CXCL2/MIP-2 release at 1 to 10 uM pre-incubated for 30 mins prior LPS challenge measured after 4 hrs by ELISA; assay type: functional, cell-based
Procedure, shortened: (§5)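 Femur/tibia bone marrow cells differentiated 7 days at 37 °C, 5% CO2 in RPMI with 10% FBS, penicillin, L-glutamine and 20% L929 supernatant. Macrophages seeded at 2 × 10^5/well and adhered 2 h. Pre-treated 30 min (1, 3 or 10 μM), then LPS 10 ng/mL for 4 h. Supernatant CXCL1/KC and CXCL2/MIP-2 measured by ELISA (pg/mL).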

[23] = Induction of apoptosis in mouse bone marrow macrophages assessed as late apoptotic cells at 10 uM measured after 4 hrs by Annexin V-FITC/propidium iodide staining-based flow cytometry (reference value: 2.29 %); assay type: cell-based; conditions: bmdm
Mus musculus [24] = assay: Antiinflammatory activity in C57BL/6 mouse assessed as reduction in LPS-induced leukocyte rolling in mesenteric venules at 10 mg/kg, dosed 30 mins prior LPS-challenge measured by intravital microscopy
Mus musculus [25] = assay: Antiinflammatory activity in C57BL/6 mouse assessed as reduction in mBSA-induced neutrophil migration in peritoneal activity at 1 to 10 mg/kg, sc dosed 21 days after immunization 15 mins prior to mBSA challenge measured after 6 hrs post mBSA challenge using Neubauer chamber by cell counting method
BMDM [26] = assay: Antiinflammatory activity in LPS-stimulated mouse bone marrow macrophages assessed as reduction in CXCL1/KC release at 1 to 10 uM pre-incubated for 30 mins prior LPS challenge measured after 4 hrs by ELISA; assay type: functional, cell-based; procedure, shortened: as §5
[27] = Induction of apoptosis in mouse bone marrow macrophages assessed as viable cells at 10 uM measured after 4 hrs by Annexin V-FITC/propidium iodide staining-based flow cytometry (reference value: 92 %); assay type: cell-based, BMDM; conditions: read-out: Activity

COc1ccc([C@H]2COc3cc(O)ccc3C2)c(O)c1
Activity (Mus musculus [1]): Active | Activity (Mus musculus [2]): Active | Activity (Mus musculus [3]): Active | Activity (Neutrophil [4]): Active | Activity (Mus musculus [5]): Active | Activity (Neutrophil [6]): 2.72% | Activity (Neutrophil [7]): inactive | Activity (Mus musculus [8]): Active | Activity (Mus musculus [9]): Active | Activity (Mus musculus [10]): Active | viability at 4 h, 10 µM [11]: 93.8% | Activity [12]: 1.03% | Activity (Mus musculus [13]): Active | Activity (Mus musculus [14]): Active | Activity (Mus musculus [15]): inactive | Activity [16]: 6.62% | Activity (Neutrophil [17]): Active | Activity (Neutrophil [18]): Active | Activity (Mus musculus [19]): inactive | Activity (Neutrophil [20]): 0.546% | Activity (Neutrophil [21]): 2.93% | Activity (BMDM [22]): Active | Activity [23]: 3.35% | Activity (Mus musculus [24]): Active | Activity (Mus musculus [25]): Active | Activity (BMDM [26]): Active | viability at 4 h, 10 µM [27]: 89%
